Converted amounts (≈) assume the structure as drawn.
Columns and labels:
Type in all cases: functional
Staphylococcus aureus [1] = experiment: Antimicrobial activity against Staphylococcus aureus SG 511 after 24 hrs by microtiter plate based MIC assay; settings: SG 511, 24 h
In short: (§1)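 Broth microdilution MIC in LB broth. Compounds were twofold serially diluted in 0.5% MeOH, and reference antibiotics were diluted from 40 to 0.31 μg/mL per well. The bacterial inoculum was adjusted by turbidity at 600 nm to a 0.5 McFarland standard. Test solution was added at one part to nine parts culture, then incubated at 36 °C for 24 h. The assay was run in triplicate, with vehicle-matched blank growth controls.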

Staphylococcus aureus [2] = experiment: Antimicrobial activity against methicillin-resistant Staphylococcus aureus 3089 after 24 hrs by microtiter plate based MIC assay; settings: Staphylococcus aureus, 3089, 24 h; in short: as §1
Vibrio parahaemolyticus = experiment: Antimicrobial activity against multidrug-resistant Vibrio parahaemolyticus 7001 after 24 hrs by microtiter plate based MIC assay; settings: Vibrio parahaemolyticus, 7001, 24 h; in short: as §1

Row | Compound | MIC (Staphylococcus aureus [1]) [µg/mL] | MIC (Staphylococcus aureus [2]) [µg/mL] | MIC (Vibrio parahaemolyticus) [µg/mL]
1 | CCCCCCCC[C@]1(OC)O[C@H](OC)c2c(O)cccc21 [PAECILOCIN B] | 5 (≈ 16.2 µM) | 20 (≈ 64.8 µM) | > 40
2 | CN(C)[C@@H]1C(O)=C(C(N)=O)C(=O)[C@@]2(O)C(O)=C3C(=O)c4c(O)cccc4[C@@](C)(O)[C@H]3C[C@@H]12 [TETRACYCLINE] | 1.25 (≈ 2.81 µM) | – | –
3 | C[C@H]1COc2c(N3CCN(C)CC3)c(F)cc3c(=O)c(C(=O)O)cn1c23.C[C@H]1COc2c(N3CCN(C)CC3)c(F)cc3c(=O)c(C(=O)O)cn1c23.O [LEVOFLOXACIN] | – | – | 0.156
4 | CCCCCCCC[C@@H]1OC(=O)c2c(O)cccc21 [PAECILOCIN A] | > 40 | > 40 | > 40
5 | CCCCCCCC[C@]1(OC)O[C@@H](OC)c2c(O)cccc21 [PAECILOCIN C] | 20 (≈ 64.8 µM) | 40 (≈ 130 µM) | > 40
6 | CN[C@H](CC(C)C)C(=O)N[C@H]1C(=O)N[C@@H](CC(N)=O)C(=O)N[C@H]2C(=O)N[C@H]3C(=O)N[C@H](C(=O)N[C@H](C(=O)O)c4cc(O)cc(O)c4-c4cc3ccc4O)[C@H](O)c3ccc(c(Cl)c3)Oc3cc2cc(c3O[C@@H]2O[C@H](CO)[C@@H](O)[C@H](O)[C@H]2O[C@H]2C[C@](C)(N)[C@H](O)[C@H](C)O2)Oc2ccc(cc2Cl)[C@H]1O [VANCOMYCIN] | – | 0.625 (≈ 0.431 µM) | –
